Screening results as filed in PubChem BioAssay.
CHOP UPR activ – activators of apoptotic arm of unfolded protein response (CHOP) | CHO-CHOP luciferase reporter, UPR activation, luminescence; percent of tunicamycin response over DMSO baseline | activation, % at 10 µM | 0.34% of 330,000 active;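 active means at 10 µM dose, activation of 40% or more, normalized to positive control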;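 further: 100% = tunicamycin at 10 µg/mL and 0% = DMSO alone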
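Material: CHO-CHOP cells, stable luciferase reporter of PERK-eIF2a-CHOP signalling; quantity: 500 reporter cells seeded per well; buffer or medium: F12 medium containing 10% fetal bovine serum; compound: one dose, 10 µM in 0.5% DMSO; incubation: 6 h compound treatment, 37 °C; measured by: Steady-Glo luciferase luminescence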
XBP1 UPR activ – activators of adaptive arm of unfolded protein response (XBP1); 0.33% of 330,000 active; CHO-XBP1 luciferase reporter, IRE1-XBP1 UPR activation, luminescence; percent of tunicamycin response, DMSO as zero; activation, % at 20 µM; AID 463104;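 active means versus positive control, 20 µM dose yields 30% or more activation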;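 further: 100% = tunicamycin at 10 µg/mL and 0% = DMSO only wells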
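Material: IRE1-XBP1 luciferase reporter CHO line / Quantity: one thousand reporter cells per well / Buffer or medium: F12 with 10% serum / Compound: 20 µM single concentration, DMSO 1% / Times: 6 h treatment, 37 °C / Detection: Steady-Glo luciferase glow luminescence, 10 min after reagent addition / Benchmarks: tunicamycin high, DMSO low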
CHOP inhibitor – inhibitors of CHOP induction in ER stress response. 3.8% of 220,000 active. AID 2732. CHO-K1 CHOP-promoter luciferase, tunicamycin-induced, 15-18 h. inhibition, % at 10 µM;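 active means compounds that reduced the stress-induced luciferase reporter signal by more than about 70% of percent inhibition, limit read from the data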;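 further: 0% = tunicamycin plus vehicle and 100% = wells without tunicamycin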
Tb MetRS inh – blocks T. brucei methionyl-tRNA synthetase activity; purified T. brucei MetRS, ATP depletion, Kinase-Glo luminescence; inhibition, % at 11.9 µM; 0.4% of 360,000 active;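 active means inhibition above a per-plate cutoff of the control wells' mean inhibition plus 3 SD, cut at about 5.5% in these data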;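 further: 0% = DMSO wells median and 100% = median of wells with control inhibitor compound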
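System: purified T. brucei MetRS enzyme / Detection: Kinase-Glo luciferase luminescence reporting remaining unconsumed ATP / Medium: HEPES buffer with MgCl2, KCl, DTT, spermine, BSA, pyrophosphatase / Replication: singlicate, one well per compound / Evaluation: percent inhibition relative to median high and low control wells / Schedule: 2 h aminoacylation at 25 °C after 15 min preincubation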
V-ATPase pHluor – alters yeast V-ATPase proton transport. S. cerevisiae, pHLuorin cytosolic pH fluorescence. response, % at 10 µM. 0.37% of 350,000 active. AID 504577; in the data active means response mostly above about 7.3%, no sharp cut-off; inactive means mostly below about 5.4%; further: actives read high
CHOP UPR conf – apoptotic UPR (CHOP) activation, confirmed; 64% of 1,000 active; activation, % at 10 µM; shares compounds with CHOP UPR activ; CHO-CHOP cells, CHOP-luciferase reporter luminescence; percent of tunicamycin response, DMSO as zero; in the data active means activation above about 33%;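 further: 0% = DMSO wells and 100% = tunicamycin 10 µg/mL wells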
Starred values were filed as active, the others as inactive; nt = not tested or not shown. Only a selection was taken, and hits are over-represented in it overall.

SMILES	CHOP UPR activ	XBP1 UPR activ	CHOP inhibitor	Tb MetRS inh	V-ATPase pHluor	CHOP UPR conf
Cc1cccc(NC(=O)c2c(O)c3ccccc3n(C)c2=O)c1	8	2	nt	-1	10	nt
COc1cccc(CCNS(=O)(=O)CCNC(=O)c2cccc(OC)c2)c1	1	4	nt	0	-4	nt
C=CCn1c(SCC(=O)NC(=O)c2cccc([N+](=O)[O-])c2)nnc1-c1ccccc1	4	-1	7	-1	3	nt
CCOC(=O)C1(C)CCCCN1C(=O)c1cccc(Cl)c1 (stereo not drawn)	nt	nt	nt	0	nt	nt
Cc1ccc(CN2CCN(/N=C/c3ccc(O)c(O)c3)CC2)cc1	147*	19	nt	0	-1	106*
Cn1c(=O)c2c(nc(SCc3nn[nH]n3)n2Cc2ccccc2F)n(C)c1=O	nt	nt	-3	0	-1	nt
Cc1cc2nc(-c3nnnn3Cc3ccccc3)c(=O)[nH]c2cc1C	nt	nt	nt	0	nt	nt
S=C(Nc1ccccn1)c1ccccn1	165*	16	-38	-1	2	126*
Clc1ccc(-c2nnc(CSc3nnc(-c4cccs4)n3Cc3ccccc3)o2)cc1	47*	0	20	0	2	-3
N#C/C(=C/c1ccc(OC(=O)c2ccc(Br)s2)cc1)c1nc2ccccc2[nH]1	nt	nt	nt	0	-1	nt
COC(=O)c1cc(=O)n(CCc2ccc(OC)cc2)c(=Nc2ccc(F)c(Cl)c2)s1	60*	10	-34	-2	4	40*
O=C(Oc1oc(-c2ccco2)nc1C=Nc1ccc(Cl)cc1)c1ccco1	77*	9	-11	-1	-5	76*
COc1ccccc1CCNC(=O)c1nccnc1C(=O)O	0	-6	nt	-1	-3	nt
CC(C)C(C(=O)NC1CCCC1)N1CCN(c2ncccc2C#N)CC1 (stereo not drawn)	nt	nt	nt	-1	nt	nt
C=CCSC(=C(C#N)C#N)c1cc2c([nH]1)CCCC2	43*	-5	63	0	6	55*
Cc1ccc(SC2=C(Sc3ccc(C)cc3)C(=O)c3ccccc3C2=O)cc1	215*	0	-44	0	-1	2
O=C(/C=C/c1ccc(Cl)cc1)c1ccc([N+](=O)[O-])o1	69*	-6	nt	0	12*	22
Cc1noc2ncnc(Sc3ccc(Br)cc3)c12	229*	-11	13	0	-2	124*
CC(=O)CCc1oc2ccc(C)cc2c1-c1ccccc1	1	0	6	0	-1	nt
Nc1nc(SCc2ccc([N+](=O)[O-])cc2)c2ncn([C@@H]3O[C@H](CO)[C@H](O)C3O)c2n1 (stereo partly drawn)	nt	nt	-12	nt	nt	nt
C/C(=N\NC(=O)c1cc(Br)ccc1O)c1ccccn1	213*	3	nt	0	4	223*
Cc1ccc(/C=C/C(=O)NC2CCCCCCC2)o1	125*	4	54	-1	0	3
Cc1ccn2cc(-c3cnoc3C)nc2c1	2	2	8	-1	2	nt
O=C(Nc1nccs1)c1cccc(N2C(=O)c3cccc4c([N+](=O)[O-])ccc(c34)C2=O)c1	85*	14	-33	0	0	122*
Cc1cc(N2CCN(C(C(=O)NC3CCCC3)c3ccco3)CC2)c2ccccc2n1 (stereo not drawn)	nt	nt	nt	0	nt	nt
SMILES	CHOP UPR activ	XBP1 UPR activ	CHOP inhibitor	Tb MetRS inh	V-ATPase pHluor	CHOP UPR conf
CCOc1ccccc1CNn1cnnc1SCC(=O)NC(C)(C)C	nt	nt	nt	0	3	nt
Cc1ccc(-c2nc(NC(=O)c3nn(C)cc3[N+](=O)[O-])sc2C)cc1	100*	8	-22	-1	2	59*
Cc1ccc2oc(Nc3nc(-c4ccccc4)cc(=O)[nH]3)nc2c1	364*	28	101*	nt	nt	423*
C[C@@H]1CN([C@@H](C)CO)C(=O)c2cc(-c3cccnc3)cnc2O[C@H]1CN(C)C(=O)c1cccc(F)c1	nt	nt	nt	0	2	nt
c1ccc(CN2CCN(c3nc(-c4ccccn4)nc4ccccc34)CC2)cc1	82*	13	-24	0	-3	4
C/C(=N\NC(=O)c1cccc2ccccc12)c1ccccn1	332*	1	nt	0	2	339*
COc1cc(NC(=O)CCN2CCN(c3ccccc3OC)CC2)cc(OC)c1	nt	nt	nt	0	3	nt
COc1ccc(CNC(=O)C(=O)NCC2OCCN2S(=O)(=O)c2ccc(OC)cc2)cc1 (stereo not drawn)	-1	-4	nt	0	-1	nt
O=C(CCl)N1N=C(c2cccs2)CC1c1ccco1 (stereo not drawn)	59*	-8	106*	-1	-1	34*
Cc1ccc(C(=O)CSc2nc(N)cc(=O)[nH]2)cc1C	nt	-2	nt	0	0	-1
O=[N+]([O-])c1ccccc1CN1CCN(Cc2c[nH]c3ccccc23)CC1	49*	17	-77	nt	nt	21
Oc1ccc(-c2nc(-c3ccc(O)c(O)c3)cs2)cc1	146*	9	nt	0	-1	96*
COC(=O)c1ccc(NC(=O)COc2ccc(S(=O)(=O)NC(C)(C)C)cc2)cc1	-1	-2	-14	0	0	nt
CC(C)Oc1cc(NC(=O)CS(=O)CC(=O)N(C)C)c(Cl)cc1Cl (stereo not drawn)	1	-2	14	0	2	nt
O=C1C=C(Nc2ccc(F)cc2)c2ccccc2C1=O	62*	2	nt	0	2	9
O=[N+]([O-])/C=C\c1ccc(N2CCOCC2)cc1	52*	-3	nt	0	2	126*
O=C1C2CC=CCC2C(=O)N1c1ccc(NCCc2ccc(Cl)cc2)c([N+](=O)[O-])c1 (stereo not drawn)	46*	-2	28	-1	1	-2
COC(=O)C1=C(C)N(c2ccc(C)c(C)c2)/C(=C/c2ccco2)C1=O	68*	14	0	-1	1	47*
Cc1c(/C=N/Nc2nc3ccccc3[nH]2)c2ccccc2n1C	320*	2	-218	5	5	-1
CCOC(=O)N1CCN(Cc2ccc(O)c3ncccc23)CC1	62*	25	7	nt	nt	78*
Cc1ccnn1-c1ccc(C(=O)OCC(=O)Nc2ccc(F)cc2)cc1	1	-1	nt	0	-1	nt
O=C(Nc1ccccc1F)Nc1cc(S(=O)(=O)N2CCOCC2)ccc1N1CCCC1	1	-1	9	1	-1	nt
COc1ccc(C2Nc3ccccc3NC3=C2C(=O)CC(C)(C)C3)cc1O (stereo not drawn)	nt	-5	nt	-1	3	-1
